# Laboratory results taken from the array DNA melting data of Ke et al. (doi:10.1101/2024.01.08.574731).
# Tests used:
# [1] = folding enthalpy; higher = less favourable; fluorescence melt of hairpins on a sequencing array, two-state fit; settings: sodium 0.088 M
# Procedure, shortened: (§1)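 Cy3 fluorescence of library hairpins on a sequenced MiSeq flow cell, with annealed Cy3 and quencher oligos, was imaged in 50 mM Na-HEPES pH 8.0, 25 mM NaCl in 2.5 °C steps up to 60 °C. Signals were normalised to pre-quench Cy3 and to control variants. Melting temperature and folding enthalpy came from bootstrapped two-state fits, inverse-variance combined over four replicates. Fitted temperatures were raised by 9.35 °C to match UV melts.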
# [2] = melting temperature; fluorescence melt of hairpins on a sequencing array, two-state fit, raised by 9.35 °C to match UV melts; settings: sodium 0.088 M
# Procedure, shortened: as §1
sequence,measurement,setting,value
GGGGCAGGAAACTGCCTC (.(((((....))))).),folding enthalpy,[1],-13.1 kcal/mol
same,Tm,[2],59.6 °C
GTGAAGCGAAAGCTCAC (((.(((....)))))),folding enthalpy,[1],-26.2 kcal/mol
same,Tm,[2],56 °C
GAGTACCGAAAGGTGCTC (((.(((....))).))),folding enthalpy,[1],-36.6 kcal/mol
same,Tm,[2],60.6 °C
GATCTAGTAATAGATC ((((((....)))))),folding enthalpy,[1],-35.8 kcal/mol
same,Tm,[2],47.9 °C
GCGTTAGGAAACCAACGC (((((.(....).))))),folding enthalpy,[1],-44.9 kcal/mol
same,Tm,[2],49.8 °C
GCTGTGGGAAACCACGGC ((.((((....)))).)),folding enthalpy,[1],-36.2 kcal/mol
same,Tm,[2],58.8 °C
GGTTATCGAAAGATTACC (((.(((....))).))),folding enthalpy,[1],-31.1 kcal/mol
same,Tm,[2],43.5 °C
GCGAAGCATCGC ((((....)))),folding enthalpy,[1],-8.14 kcal/mol
same,Tm,[2],59.5 °C
GTGCACGAAAGTGTACAC ((((((....)))..))),folding enthalpy,[1],-17.1 kcal/mol
same,Tm,[2],51.8 °C
GTAATGGAAACATTAC ((((((....)))))),folding enthalpy,[1],-31.7 kcal/mol
same,Tm,[2],46.7 °C
GGTAAAACGAAAGTTACC (((..(((....)))))),folding enthalpy,[1],-19.1 kcal/mol
same,Tm,[2],37.3 °C
CGGGCGGAAACGCCTCCG ((((((....)))..))),folding enthalpy,[1],-8.08 kcal/mol
same,Tm,[2],36.1 °C
GAATTGGAAACAATTC ((((((....)))))),folding enthalpy,[1],-35.6 kcal/mol
same,Tm,[2],47.3 °C
GATCTTGTGTAAGATC ((((((....)))))),folding enthalpy,[1],-34.6 kcal/mol
same,Tm,[2],43.6 °C
GCTGGGCGAAAGCTGAGC (((..((....))..))),folding enthalpy,[1],-21 kcal/mol
same,Tm,[2],49.3 °C
GTGCACGGAAACACGCAC ((((..(....)..)))),folding enthalpy,[1],-29.2 kcal/mol
same,Tm,[2],41.1 °C
TCGATGAAAATCGA (((((....))))),folding enthalpy,[1],-19.5 kcal/mol
same,Tm,[2],47.4 °C
GCTTTTCCGAAAGGAAGC (((..(((....)))))),folding enthalpy,[1],-10.7 kcal/mol
same,Tm,[2],33.7 °C
GCTGACGAAAGTCAAAGC ((((((....)))..))),folding enthalpy,[1],-17.9 kcal/mol
same,Tm,[2],48.7 °C
GCAAACGGAAACATTTGC (((((.(....).))))),folding enthalpy,[1],-28.2 kcal/mol
same,Tm,[2],36.7 °C
GTCGTGGGAAACCGTGAC (((..((....))..))),folding enthalpy,[1],-25.9 kcal/mol
same,Tm,[2],36.7 °C
GCTTCCGGAAACGAAAGC ((((.((....)).)))),folding enthalpy,[1],-29.7 kcal/mol
same,Tm,[2],43 °C
GATCCATTTTTGGATC ((((((....)))))),folding enthalpy,[1],-39.5 kcal/mol
same,Tm,[2],54 °C
TTCATGAAAATGAA (((((....))))),folding enthalpy,[1],-9.75 kcal/mol
same,Tm,[2],28.9 °C
GGAAATGGAAACGTTTCC (((((.(....).))))),folding enthalpy,[1],-19.2 kcal/mol
same,Tm,[2],44.1 °C
GCCAGCGGAAACGCCAGC ((..(((....)))..)),folding enthalpy,[1],-13.7 kcal/mol
same,Tm,[2],39 °C
GATCCTCGTGAGGATC ((((((....)))))),folding enthalpy,[1],-36.6 kcal/mol
same,Tm,[2],61.5 °C
GTTGTCCGAAAGGAGAAC (((.(((....))).))),folding enthalpy,[1],-28.5 kcal/mol
same,Tm,[2],51.2 °C
GGACCGCCGAAAGGCTCC (((..(((....)))))),folding enthalpy,[1],-10 kcal/mol
same,Tm,[2],32.2 °C
GCGGCGCGAAAGCACGGC ((.(.((....)).).)),folding enthalpy,[1],-20.5 kcal/mol
same,Tm,[2],56.4 °C
GGATGCGGAAACGCACCC ((.((((....)))).)),folding enthalpy,[1],-27.4 kcal/mol
same,Tm,[2],52.2 °C
GAGGACGAAAGTCCCTC ((((((....))).))),folding enthalpy,[1],-11.3 kcal/mol
same,Tm,[2],51.2 °C
CGACCGGAAACGGGCTCG ((((((....)))..))),folding enthalpy,[1],-12.1 kcal/mol
same,Tm,[2],35.8 °C
GATCAGACCGCTGATC ((((((....)))))),folding enthalpy,[1],-28.5 kcal/mol
same,Tm,[2],47.8 °C
CGTTTGCGGAAACGCACG (((..(((....)))))),folding enthalpy,[1],-10.4 kcal/mol
same,Tm,[2],39.8 °C
GATCCCGAAAGGGACATC ((((((....)))..))),folding enthalpy,[1],-9.22 kcal/mol
same,Tm,[2],30.9 °C
GATCGAATACTCGATC ((((((....)))))),folding enthalpy,[1],-37.5 kcal/mol
same,Tm,[2],49.9 °C
GCAAACGAAAGTTGCTGC ((((((....)))..))),folding enthalpy,[1],-22.2 kcal/mol
same,Tm,[2],54.1 °C
GAGATGGAAACATCTC ((((((....)))))),folding enthalpy,[1],-37 kcal/mol
same,Tm,[2],53.5 °C
GTGCTGGGAAACTGGCAC ((((..(....)..)))),folding enthalpy,[1],-26.2 kcal/mol
same,Tm,[2],49.7 °C
GCTACGCGAAAGCGAAGC (((.(((....))).))),folding enthalpy,[1],-36.7 kcal/mol
same,Tm,[2],57.5 °C
GAACCCGAAAGGGTTTC ((((((....))).))),folding enthalpy,[1],-12.1 kcal/mol
same,Tm,[2],56.9 °C
GCGACTCGTCGC ((((....)))),folding enthalpy,[1],-33.6 kcal/mol
same,Tm,[2],68.3 °C
GCGTAAGGAAACTTGTGC ((..(((....)))..)),folding enthalpy,[1],-10.8 kcal/mol
same,Tm,[2],29.7 °C
GATCACATCGGTGATC ((((((....)))))),folding enthalpy,[1],-39.6 kcal/mol
same,Tm,[2],57 °C
GCACTCCGAAAGGATTGC (((.(((....))).))),folding enthalpy,[1],-28.1 kcal/mol
same,Tm,[2],50.6 °C
